# In ChEMBL document CHEMBL1148725, “2,2,2-Trichloro-N-({2-[2-(dimethylamino)ethyl]-1,3-dioxo-2,3-dihydro-1H-benzo[de]isoquinolin- 5-yl}carbamoyl)acetamide (UNBS3157), a novel nonhematotoxic naphthalimide derivative with potent antitumor activity” (J Med Chem, 2007):
# Active and inactive are the calls of the source. The rule behind the calls is not given here.
# Columns and labels:
# [1] = test system: Mus musculus; test: Hematotoxicity in B6D2F1 mouse assessed as WBC count at 10 mg/kg, iv; assay type: organism-based; set-up: dose 10 mg/kg, route intravenous; conditions: in vivo
# [2] = test system: Mus musculus; test: Hematotoxicity in B6D2F1 mouse assessed as platelet count at 10 mg/kg, iv; assay type: organism-based; set-up: dose 10 mg/kg, route intravenous; conditions: in vivo
# [3] = test system: MCF7; test: Induction of apoptosis in human MCF7 cells assessed as p53 activation; assay type: functional, cell-based
# In short: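 MCF-7 cells treated and p53 activation assessed by immunoblotting, with tubulin as loading control. Adriamycin (2.5 µM, 24 h) served as positive control.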
# [4] = Antiproliferative activity against U373MG cells after 72 hrs by MTT assay; assay type: functional, cell-based, Homo sapiens, U-373MG ATCC; conditions: Homo sapiens, U373 MG, 72 h
# In short: (§1)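 Cells cultured with each compound for three days; growth then read by the MTT colorimetric assay and reported as IC50 (µM).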
# [5] = test system: PC-3; test: Induction of apoptosis in human PC3 cells assessed as procaspase-8 activation; assay type: functional, cell-based
# [6] = test system: DU-145; test: Cell cycle arrest in DU145 cells assessed as accumulation at G2 phase at 10 uM after 72 hrs; assay type: functional, cell-based; conditions: Homo sapiens
# In short: (§2)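 PC-3 or DU-145 cells treated for 72 h with 0, 1 or 10 µM. Cell-cycle distribution (G0/G1, S, G2/M) determined by propidium iodide staining.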
# [7] = test system: DU-145; test: Induction of apoptosis in human DU145 cells assessed as p53 activation; assay type: functional, cell-based
# In short: (§3)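 PC-3 and DU-145 cells treated over 72 h at 1 and 10 µM, compared with untreated cells. p53, PARP cleavage and procaspase-3/-9 activation assessed by immunoblotting.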
# [8] = test system: L1210; test: Antitumor activity in L1210 cells xenografted B6D2F1 mouse at 20 mg/kg, ip relative to control; assay type: functional; conditions: route intraperitoneal
# In short: (§4)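 Mice grafted with L1210 leukaemia cells on day 0, then dosed i.p. four times weekly on days 1-4 and 8-11. Five mice per group. Outcome is %T/C, the median survival of treated over control. Kruskal-Wallis test followed by Dunn comparisons against control.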
# [9] = test system: Mus musculus; test: Hematotoxicity in B6D2F1 mouse assessed as platelet count at 40 mg/kg, iv; assay type: organism-based; set-up: dose 40 mg/kg, route intravenous; conditions: in vivo
# [10] = test system: Mus musculus; test: Hematotoxicity in B6D2F1 mouse assessed as RBC count at 160 mg/kg, po; assay type: organism-based; set-up: dose 160 mg/kg, route oral; conditions: in vivo
# [11] = test system: Mus musculus; test: Hematotoxicity in B6D2F1 mouse assessed as RBC count at 120 mg/kg, po; assay type: organism-based; set-up: dose 120 mg/kg, route oral; conditions: in vivo
# [12] = test system: PC-3; test: Induction of apoptosis in human PC3 cells assessed as PARP cleavage activation; assay type: functional, cell-based; in short: as §3
# [13] = test system: Mus musculus; test: Hematotoxicity in B6D2F1 mouse assessed as WBC count at 20 mg/kg, iv; assay type: organism-based; set-up: dose 20 mg/kg, route intravenous; conditions: in vivo
# [14] = test system: PC-3; test: Cell cycle arrest in PC3 cells assessed as accumulation at G2 phase at 10 uM after 72 hrs; assay type: functional, cell-based; conditions: Homo sapiens; in short: as §2
# [15] = test system: L1210; test: Antitumor activity in L1210 cells xenografted B6D2F1 mouse at 80 mg/kg, ip relative to control; assay type: functional; conditions: route intraperitoneal; in short: as §4
# [16] = test system: DU-145; test: Induction of apoptosis in human DU145 cells assessed as procaspase-9 activation; assay type: functional, cell-based; in short: as §3
# [17] = test system: L1210; test: Antitumor activity in L1210 cells xenografted B6D2F1 mouse at 10 mg/kg, ip relative to control; assay type: functional; conditions: route intraperitoneal; in short: as §4
# [18] = Antitumor activity against mouse MXT-HI cells xenografted in B6D2F1 mouse at 160 mg/kg, ip relative to control; assay type: functional; conditions: route intraperitoneal
# In short: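 MXT-HI mammary adenocarcinoma grafted s.c. onto female B6D2F1 mice. Dosing i.p., five injections weekly for three weeks from day 14 post-graft. Nine mice per group. Tumour surface area measured, and survival expressed as %T/C, the ratio of treated to control median survival time.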
# [19] = Toxicity in ip dosed B6D2F1 mouse; assay type: organism-based; conditions: in vivo
# In short: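 Acute MTD was set by a single i.p. dose to groups of three healthy female B6D2F1 mice, at 2.5, 5, 10, 20, 40, 80 and 160 mg/kg. The MTD is the dose just below the lowest dose that killed at least one mouse.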
# [20] = test system: Mus musculus; test: Hematotoxicity in B6D2F1 mouse assessed as RBC count at 10 mg/kg, iv; assay type: organism-based; set-up: dose 10 mg/kg; conditions: in vivo
# [21] = Antiproliferative activity against Hs683 cells after 72 hrs by MTT assay; assay type: functional, cell-based, Homo sapiens, Hs 683; conditions: Homo sapiens, Hs 683, 72 h; in short: as §1
# [22] = test system: Mus musculus; test: Hematotoxicity in B6D2F1 mouse assessed as RBC count at 40 mg/kg, iv; assay type: organism-based; set-up: dose 40 mg/kg, route intravenous; conditions: in vivo
# [23] = test system: L1210; test: Antitumor activity in L1210 cells xenografted B6D2F1 mouse at 160 mg/kg, ip relative to control; assay type: functional; conditions: route intraperitoneal; in short: as §4
# [24] = test system: Mus musculus; test: Hematotoxicity in B6D2F1 mouse assessed as platelet count at 120 mg/kg, po; assay type: organism-based; set-up: dose 120 mg/kg, route oral; conditions: in vivo
# [25] = test system: Mus musculus; test: Hematotoxicity in B6D2F1 mouse assessed as WBC count at 160 mg/kg, po; assay type: organism-based; set-up: dose 160 mg/kg, route oral; conditions: in vivo
# [26] = test system: Mus musculus; test: Hematotoxicity in B6D2F1 mouse assessed as RBC count at 20 mg/kg, iv; assay type: organism-based; set-up: dose 20 mg/kg, route intravenous; conditions: in vivo
smiles,measurement,setting,value
CN(C)CCN1C(=O)c2cccc3cc(NC(=O)NC(=O)C(Cl)(Cl)Cl)cc(c23)C1=O,Activity,[1],3.92 10^3 /uL
same,Activity,[2],402 10^3 /uL
same,Activity,[3],inactive
same,IC50,[4],900 nM
same,Activity,[5],inactive
same,Activity,[6],inactive
same,Activity,[7],inactive
same,Activity,[8],205%
same,Activity,[9],430 10^3 /uL
same,Activity,[10],10.13 10^6 /uL
same,Activity,[11],10.13 10^6 /uL
same,Activity,[12],inactive
same,Activity,[13],2.92 10^3 /uL
same,Activity,[14],Active
same,Activity,[15],>300%
same,Activity,[16],inactive
same,Activity,[17],197%
same,Activity,[18],183%
same,MTD,[19],> 160 mg/kg
same,Activity,[20],9.41 10^6 /uL
same,IC50,[21],800 nM
same,Activity,[22],9.1 10^6 /uL
same,Activity,[23],300%
same,Activity,[24],977 10^3 /uL
same,Activity,[25],2.82 10^3 /uL
same,Activity,[26],9.09 10^6 /uL
